Measured values taken from ChEMBL document CHEMBL4706586, “Structure-activity relationships for a series of (Bis(4-fluorophenyl)methyl)sulfinylethyl-aminopiperidines and -piperidine amines at the dopamine transporter: Bioisosteric replacement of the piperazine improves metabolic stability” (Eur J Med Chem, 2020).
pKi: −log10 of the molar value.

What was measured:
[1] = molecular target: Sodium-dependent dopamine transporter (Rattus norvegicus, UniProt P23977); experiment: Displacement of [3H]WIN35428 from DAT in Sprague-Dawley rat striatal membranes incubated for 120 mins by microbeta scintillation counting method; assay type: cell membranes, Striatum, Membrane
Chain of Sodium-dependent dopamine transporter (P23977 whole entry): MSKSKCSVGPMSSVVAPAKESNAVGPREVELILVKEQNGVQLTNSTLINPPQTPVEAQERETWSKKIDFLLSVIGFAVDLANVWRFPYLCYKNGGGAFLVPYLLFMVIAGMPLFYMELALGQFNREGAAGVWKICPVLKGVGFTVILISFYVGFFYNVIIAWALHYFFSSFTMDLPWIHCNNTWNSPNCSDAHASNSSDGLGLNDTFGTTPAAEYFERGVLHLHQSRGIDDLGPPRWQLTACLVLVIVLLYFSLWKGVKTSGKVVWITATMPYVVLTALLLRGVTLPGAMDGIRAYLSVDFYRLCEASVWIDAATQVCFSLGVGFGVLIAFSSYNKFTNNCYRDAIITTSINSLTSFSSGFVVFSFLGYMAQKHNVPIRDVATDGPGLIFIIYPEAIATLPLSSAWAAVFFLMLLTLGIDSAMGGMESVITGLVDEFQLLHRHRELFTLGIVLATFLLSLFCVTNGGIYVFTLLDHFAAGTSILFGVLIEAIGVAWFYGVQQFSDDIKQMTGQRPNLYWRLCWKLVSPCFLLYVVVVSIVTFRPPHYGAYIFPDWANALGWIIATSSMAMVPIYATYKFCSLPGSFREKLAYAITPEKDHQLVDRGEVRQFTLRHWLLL

[2] = molecular target: Sodium-dependent serotonin transporter (Rattus norvegicus, UniProt P31652); experiment: Displacement of [3H]citalopram from SERT in Sprague-Dawley rat midbrain membranes incubated for 60 mins by microbeta scintillation counting method; assay type: cell membranes, Membrane
Chain of Sodium-dependent serotonin transporter (P31652 whole entry): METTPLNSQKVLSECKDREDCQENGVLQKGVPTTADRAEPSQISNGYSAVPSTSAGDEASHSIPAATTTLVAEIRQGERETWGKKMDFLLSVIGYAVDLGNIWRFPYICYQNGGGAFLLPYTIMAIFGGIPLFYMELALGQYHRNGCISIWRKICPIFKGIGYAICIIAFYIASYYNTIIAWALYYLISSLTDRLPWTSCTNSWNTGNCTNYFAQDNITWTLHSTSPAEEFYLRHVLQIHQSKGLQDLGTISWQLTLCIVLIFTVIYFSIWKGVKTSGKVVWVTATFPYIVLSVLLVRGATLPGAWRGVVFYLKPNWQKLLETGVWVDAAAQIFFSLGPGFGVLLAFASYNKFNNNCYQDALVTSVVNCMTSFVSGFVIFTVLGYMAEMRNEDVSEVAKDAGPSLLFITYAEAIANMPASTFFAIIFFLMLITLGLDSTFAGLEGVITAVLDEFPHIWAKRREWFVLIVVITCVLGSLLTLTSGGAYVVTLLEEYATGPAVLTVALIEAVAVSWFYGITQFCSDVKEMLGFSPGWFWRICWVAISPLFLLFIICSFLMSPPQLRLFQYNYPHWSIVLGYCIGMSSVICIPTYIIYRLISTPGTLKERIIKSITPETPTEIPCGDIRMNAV

[3] = molecular target: Sigma non-opioid intracellular receptor 1 (Cavia porcellus, UniProt Q60492); experiment: Displacement of [3H](+)-pentazocine from sigma 1 receptor in guinea pig brain cortex membranes after 120 mins by scintillation counting analysis; assay type: cell membranes, Membrane
Chain of Sigma non-opioid intracellular receptor 1 (Q60492 whole entry): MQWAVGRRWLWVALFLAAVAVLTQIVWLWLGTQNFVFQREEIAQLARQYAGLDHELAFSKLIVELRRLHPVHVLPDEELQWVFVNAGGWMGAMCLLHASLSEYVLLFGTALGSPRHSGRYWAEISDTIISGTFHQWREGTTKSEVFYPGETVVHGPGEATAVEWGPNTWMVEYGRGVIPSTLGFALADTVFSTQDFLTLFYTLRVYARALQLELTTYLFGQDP
Procedure, shortened: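 Male guinea pig cortex membranes in 10 mM Tris-HCl/0.32 M sucrose pH 7.4, 5.0 mg/well original wet weight; [3H](+)-pentazocine 3 nM final; inhibitor serial dilutions in 30% DMSO vehicle, triplicate; 120 min at RT; nonspecific with 10 μM PRE084 or (+)-pentazocine.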

[4] = species: Rattus norvegicus; experiment: Selectivity ratio of Ki for SERT in Sprague-Dawley rat midbrain membranes to Ki for DAT in Sprague-Dawley rat striatum membranes
[5] = Selectivity ratio of Ki for sigma 1 receptor in guinea pig brain cortex membranes to Ki for DAT in Sprague-Dawley rat striatum membranes; assay type: cell membranes
[6] = molecular target: D(2) dopamine receptor (Homo sapiens, UniProt P14416); experiment: Displacement of [3H]-N-methylspiperone from human D2L receptor expressed in HEK293 cell membranes measured after 60 mins by microbeta scintillation counting method; design: species or system Membrane
Chain of D(2) dopamine receptor (P14416 whole entry): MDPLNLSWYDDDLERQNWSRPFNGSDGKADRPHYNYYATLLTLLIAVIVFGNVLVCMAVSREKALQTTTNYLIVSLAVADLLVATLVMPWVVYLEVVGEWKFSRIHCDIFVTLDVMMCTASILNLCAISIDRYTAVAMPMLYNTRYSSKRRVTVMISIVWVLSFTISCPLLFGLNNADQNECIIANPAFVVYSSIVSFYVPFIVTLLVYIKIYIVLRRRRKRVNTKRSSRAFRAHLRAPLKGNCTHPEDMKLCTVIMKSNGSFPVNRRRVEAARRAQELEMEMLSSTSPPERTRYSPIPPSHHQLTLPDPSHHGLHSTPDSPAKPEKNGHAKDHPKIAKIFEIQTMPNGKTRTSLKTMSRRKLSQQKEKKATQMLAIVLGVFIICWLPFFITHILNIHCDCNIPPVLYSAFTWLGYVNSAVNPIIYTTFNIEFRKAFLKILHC
Procedure, shortened: (§1)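 Membranes from HEK293 cells stably expressing human D2LR, D3R or D4.4R; 20 μg/well protein (D2LR, D3R) or 30 μg/well (D4.4R); [3H]-N-methylspiperone 0.4 nM final; half-log dilutions in 30% DMSO, triplicate; 60 min RT; nonspecific 10 μM (+)-butaclamol.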

[7] = molecular target: D(3) dopamine receptor (Homo sapiens, UniProt P35462); experiment: Displacement of [3H]-N-methylspiperone from human D3 receptor expressed in HEK293 cell membranes measured after 60 mins by microbeta scintillation counting method; design: species or system Membrane; procedure, shortened: as §1
Chain of D(3) dopamine receptor (P35462 whole entry): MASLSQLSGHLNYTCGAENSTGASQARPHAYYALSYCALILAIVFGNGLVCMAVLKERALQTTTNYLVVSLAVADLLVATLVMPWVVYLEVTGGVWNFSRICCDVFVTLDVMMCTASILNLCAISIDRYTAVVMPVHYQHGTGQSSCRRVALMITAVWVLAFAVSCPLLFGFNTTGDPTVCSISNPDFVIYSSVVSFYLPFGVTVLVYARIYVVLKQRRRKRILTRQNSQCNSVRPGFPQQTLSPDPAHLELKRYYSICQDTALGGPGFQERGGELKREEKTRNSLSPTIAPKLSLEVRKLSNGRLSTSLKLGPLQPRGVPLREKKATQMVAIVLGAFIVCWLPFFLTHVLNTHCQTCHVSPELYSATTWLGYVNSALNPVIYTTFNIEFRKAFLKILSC

[8] = molecular target: T1, D(4) dopamine receptor (Homo sapiens, UniProt P21917); experiment: Displacement of [3H]-N-methylspiperone from human D4.4 receptor expressed in HEK293 cell membranes measured after 60 mins by microbeta scintillation counting method; design: species or system Membrane; procedure, shortened: as §1
T1 sequence (P21917 whole entry): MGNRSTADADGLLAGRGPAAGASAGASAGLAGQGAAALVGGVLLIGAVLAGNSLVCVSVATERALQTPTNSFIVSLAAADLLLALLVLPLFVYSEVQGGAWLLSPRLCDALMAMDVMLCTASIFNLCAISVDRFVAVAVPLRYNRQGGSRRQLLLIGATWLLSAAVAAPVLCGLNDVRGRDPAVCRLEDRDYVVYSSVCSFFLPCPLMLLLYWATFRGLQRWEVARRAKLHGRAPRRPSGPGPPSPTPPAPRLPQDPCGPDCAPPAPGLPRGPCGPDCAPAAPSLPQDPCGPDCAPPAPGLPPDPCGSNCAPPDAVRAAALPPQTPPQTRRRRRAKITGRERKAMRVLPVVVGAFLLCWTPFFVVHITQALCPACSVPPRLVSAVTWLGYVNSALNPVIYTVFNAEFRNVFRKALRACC

[9] = Displacement of [3H]-Nisoxetine from NET in Sprague-Dawley rat frontal cortex membrane after 180 mins by microbeta scintillation counting method; assay type: cell membranes
[10] = Metabolic stability in rat liver microsomes assessed as compound remaining at 10 uM incubated for 60 mins in presence of NADPH regenerating system by LC-MS/MS analysis; assay type: ADME, Microsome; settings: 1 h
[11] = Metabolic stability in rat liver microsomes assessed as compound remaining at 10 uM in presence of NADPH regenerating system by LC-MS/MS analysis; assay type: ADME, Microsome
[12] = Toxicity in Swiss Webster mouse assessed as stimulation of ambulatory activity by measuring total distance travelled at 1 to 30 mg/kg, ip measured every 5 mins for 2 hrs; assay type: organism-based; settings: in vivo, dose 1-30 mg/kg

SMILES	pKi [1]	pKi [2]	pKi [3]	Ratio Ki [4]	Ratio Ki [5]	pKi [6]	pKi [7]	pKi [8]	pKi [9]	Stabilty [10] [%]	Stabilty [11] [%]	Activity [12] [cm]
CC(O)CN1CCN(CCSC(c2ccc(F)cc2)c2ccc(F)cc2)CC1 (stereo unspecified)	7.42	5.17	8.65									
Fc1ccc(C(SCCN2CCC(NCc3ccc(Cl)cc3)CC2)c2ccc(F)cc2)cc1			7.20	4.59	0.72							
OC(Cc1ccccc1)CN1CCC(NCCSC(c2ccc(F)cc2)c2ccc(F)cc2)CC1 (stereo unspecified)	7.50		6.51			5.40	6.16	5.66	6.23	74	100	
CC(C)(C)C(=O)N1CCC(NCCSC(c2ccc(F)cc2)c2ccc(F)cc2)CC1			6.79			5.22	5.47	4.92				
CC(C)(C)CN1CCC(NCC[S+]([O-])C(c2ccc(F)cc2)c2ccc(F)cc2)CC1 (stereo unspecified)			6.27	16.2	1.26							
Fc1ccc(C(SCCNC2CCN(Cc3ccc(C(F)(F)F)cc3)CC2)c2ccc(F)cc2)cc1			6.73									
Fc1ccc(C(SCCNC2CCN(CCc3ccccc3)CC2)c2ccc(F)cc2)cc1			7.24	4.57	1.83							
O=C(c1ccc(F)cc1)N1CCC(NCCSC(c2ccc(F)cc2)c2ccc(F)cc2)CC1	8.15		7.49	69.5	4.59	5.05	5.28	5.04	6.59	24	100	
NC(=O)C[S@+]([O-])C(c1ccc(F)cc1)c1ccc(F)cc1	5.53	4.82	< 4.00	5.05	> 34							
O=C(c1ccc(F)cc1F)N1CCC(NCC[S+]([O-])C(c2ccc(F)cc2)c2ccc(F)cc2)CC1 (stereo unspecified)	6.25	5.34	6.77	8.17	0.3							
Fc1ccc(CN2CCC(NCCSC(c3ccc(F)cc3)c3ccc(F)cc3)CC2)cc1			7.88	10.9	0.52	5.53	6.04	6.01		70	100	
Fc1ccc(C(SCCN2CCC(NCc3ccc(C(F)(F)F)cc3)CC2)c2ccc(F)cc2)cc1			6.79									
CC(C)(C)CN1CCC(NCCSC(c2ccc(F)cc2)c2ccc(F)cc2)CC1			6.50	3.39	1.13							
NC(=O)C[S+]([O-])C(c1ccc(F)cc1)c1ccc(F)cc1 (racemic)	5.39	4.31	< 4.00	11.9	> 24							
O=C(C1CC1)N1CCC(NCCSC(c2ccc(F)cc2)c2ccc(F)cc2)CC1			7.33	5.67	0.26							
CN(CC[S+]([O-])C(c1ccc(F)cc1)c1ccc(F)cc1)C1CCN(C(=O)c2ccccc2F)CC1 (stereo unspecified)	5.13	3.60	6.29	34	0.07							
[O-][S+](CCN1CCN(CC(O)Cc2ccccc2)CC1)C(c1ccc(F)cc1)c1ccc(F)cc1 (stereo unspecified)	8.59	4.90	7.38									
O=C(c1ccc(F)cc1)N1CCC(NCC[S+]([O-])C(c2ccc(F)cc2)c2ccc(F)cc2)CC1 (stereo unspecified)			5.84	60.1	18.7	3.81	4.55	< 4.00	4.64	79	100	< 3000
CC(C)N(CCSC(c1ccc(F)cc1)c1ccc(F)cc1)C1CCN(C(=O)c2ccccc2F)CC1	5.82	4.79	6.90	10.7	0.08							
Fc1ccc(C(SCCNC2CCN(CC3CC3)CC2)c2ccc(F)cc2)cc1			6.57	3.93	0.66							
